Measured values gathered from unrelated publications.
Compare with care: the assays were run in different laboratories.
TACR2: Substance-K receptor (TACR2, Homo sapiens, UniProt P21452)
Nos1: Nitric oxide synthase 1 (Nos1, Rattus norvegicus, UniProt P29476)
USP8: Ubiquitin carboxyl-terminal hydrolase 8 (USP8, Homo sapiens, UniProt P40818)
Dipeptidyl peptidase 8: Dipeptidyl peptidase 8 (Homo sapiens, UniProt Q6V1X1)
HDAC1: Histone deacetylase 1 (HDAC1, Homo sapiens, UniProt Q13547)

SMILES	target	assay	setting	inhibition [%]
CN(CCN1CCC(OC(=O)Nc2ccccc2-c2ccccc2)CC1)C(=O)c1ccc(CN2CCC(C(N)=O)CC2)cc1	TACR2	ligand displacement, radioligand	1 µM	1
C#Cc1n[nH]c2c(-c3cn(C(C)c4ccccn4)c(=O)[nH]c3=O)cc(F)cc12 (centres unmarked)	Glycogen synthase kinase-3 alpha (GSK3A, Homo sapiens, UniProt P49840)	enzyme activity, inhibitor	1 µM	4.6
C[C@H](C(=O)N[C@H]1COc2ccccc2[C@@H]1S(C)(=O)=O)c1ccc(F)cc1	Nos1	enzyme activity, inhibitor	10 µM	6
O=C(Nc1cccnn1)N1CCN([C@@H]2CCOc3cc(C(F)(F)F)ccc32)CC1	Somatostatin receptor type 4 (SSTR4, Homo sapiens, UniProt P31391)	ligand displacement	20 µM	29
COc1cc(Nc2ncc(F)c(Nc3ccc4c(n3)NC(=O)C(C)(C)O4)n2)cc(OC)c1OC	Ephrin type-A receptor 6 (EPHA6, Homo sapiens, UniProt Q9UF33)	binding, competition with immobilised ligand	10 µM	82
Cn1cc(-c2cc(F)cc(N3CCn4c(cc5c4CCCC5)C3=O)c2CO)cc(Nc2ccc(N3CCN(C4COC4)CC3)cn2)c1=O	Protein kinase C alpha type (PRKCA, Homo sapiens, UniProt P17252)	enzyme activity, inhibitor	0.1 µM	-11
N=C(N)c1ccc2cc(OC(=O)c3ccc(N=C(N)N)cc3)ccc2c1	USP8	enzyme activity, inhibitor	10 µM	5
O=c1ccc2ccc3occc3c2o1	Histone deacetylase 8 (HDAC8, Homo sapiens, UniProt Q9BY41)	enzyme activity, inhibitor	10 µM	33.9
N#Cc1ccc(NCCNCC(=O)N2N=CCC2C#N)nc1 (centres unmarked)	Dipeptidyl peptidase 8	enzyme activity, inhibitor	100 µM	81
c1ccc(C(NCCNC(c2ccccc2)c2ccccc2)c2ccccc2)cc1	Nos1	enzyme activity, inhibitor	10 µM	6
C#Cc1n[nH]c2c(-c3cn([C@@H](C)c4ccccc4)c(=O)[nH]c3=O)cc(F)cc12	Tyrosine-protein kinase Yes (YES1, Homo sapiens, UniProt P07947)	enzyme activity, inhibitor	0.1 µM	-3.5
O=C(CNC(=O)c1coc(-c2ccccc2O)n1)Nc1ccccc1	HDAC1	enzyme activity, inhibitor	20 µM	26
CCOC(=O)c1ccc(OC(=O)CCCCCNC(=N)N)cc1	USP8	enzyme activity, inhibitor	10 µM	0
CCN(CC)CCCC[C@H](NC(=O)[C@H](CC(C)C)NC(=O)[C@H](C)NC(=O)[C@H](Cc1ccccc1)NC(=O)c1ccc(C(C)(C)C)cc1)C(=O)N[C@@H](CO)C(=O)OC	TACR2	ligand displacement, radioligand	10 µM	75
CN(C)C(=O)COC(=O)Cc1ccc(OC(=O)c2ccc(NC(=N)N)cc2)cc1	Dipeptidyl peptidase 8	enzyme activity, inhibitor	10 µM	8
O=C(CCCCCCC(=O)Nc1ccccc1)NO	HDAC1	enzyme activity, inhibitor	0.1 µM	66.3
Cn1cc(-c2cccc(N3CCc4c(sc5c4CC(C)(C)C5)C3=O)c2CO)cc(Nc2ccncn2)c1=O	Testis-specific serine/threonine-protein kinase 2 (TSSK2, Homo sapiens, UniProt Q96PF2)	enzyme activity, inhibitor	1 µM	2
